Fewer inactive variants are shown than the library holds.
B1: tRNA (parent)
chain: GUUCCGUUGGCGUAAUGGUAACGCGUCUCCCUCCUAAGGAGAAGACUGCGGGUUCGAGUCCCGUACGGAACG

Variants of: B1
Assay: yeast fitness relative to wild type (ratio to wild type); higher = fitter; tRNA-Arg(CCU), competitive growth, 37 C, YPD
In short: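 Start and end populations of a pooled competition were compared by 100-nucleotide paired-end sequencing of gene amplicons. The Saccharomyces cerevisiae strains carried tRNA-Arg(CCU) gene variants at the native genomic locus, synthesised with a 3% per-site mutation rate at 69 sites, and competed in YPD at 37°C for 24 hours in six parallel replicates. Darwinian fitness relative to wild type was based on the change in genotype frequencies. Genotypes required ≥ 100 starting reads, and estimates < 0.5 were set to 0.5.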

Point of comparison: GUUCCGUUGGCGUAAUGGUAACGCCUCUCCAUCCUAAGGAGAAGACUACGGGUUCGAGUCACGUGCGGAACG [G25C C31A G48A C61A A65G], yeast fitness 0.558. Against it:
- GUUCCGUUGGCGUAAUGGUAACGCCUCUCCCUCCUAAGGAGAUGACUGCAGGUUCGAGUCCCGUACGGACCG [G25C A43U G50A A70C] — lower, ≤ 0.5
- GUUCCGUUGGCGUAAUGGUAACGCCUCUCCCUCCUAAGGAGAUGACUGCAGGUUCGAGUCCCGUACGAAACG [G25C A43U G50A G68A] — lower, ≤ 0.5
- GUUCCGUUGGCGUAAUGGUAACGCCUCUCCCUCCUAAGGAGAAGCCUGCGGGUUCGAGUCCCGUACGGAACG [G25C A45C] — higher, 1.06
- GUUCCGUUGGCGUAAUGGUAACGCCUCUCCCUCCUAAGGAGAAGCAUGCGGGUUCGAGUCCCGUACGGAACG [G25C A45C C46A] — higher, 0.991
- GUUCCGUUGGCGUAAUGGUAACGCCUCUCCCUCCUAAGGAGAAGGCUGCGGGUUCGAGUCCCGUACGGAACG [G25C A45G] — higher, 0.869
- GUUCCGUUGGCGUAAUGGUAACGCCUCUCCCUCCUAAGGAGAAGUCUGCGGGUUCGAGUACCGUACGGAACG [G25C A45U C60A] — lower, ≤ 0.5
- GUUCCGUUGGCGUAAUGGUAACGCCUCUCCCUCCUAAGGAGAAGACUGCGGGUUCGAGUCCCGUCCGGAACG [G25C A65C] — higher, 1.03
- GUUCCGUUGGCGUAAUGGUAACGCCUCUCCCUCCUAAGGAGAAGACUGCGGGUUCGAGUCCCGUACGGCACG [G25C A69C] — higher, 1.07
- GUUCCGUUGGCGUAAUGGUAACGCCUCUCCCUCCUAAGGAGAAGACUGCGGGUUCGAGUCCCGUACGGACCG [G25C A70C] — higher, 1.05
- GUUCCGUUGGCGUAAUGGUAACGCCUCUCCCUCCUAAGGAGAAGACUGCGGGUUCGAGUCCCGUACGGAGCG [G25C A70G] — higher, 0.873
- GUUCCGUUGGCGUAAUGGUAACGCCUCUCCCUCCUAAGGAGAAGACUGCGGGUUCGAGUCCCGUACGGAUCG [G25C A70U] — higher, 0.867
- GUUCCGUUGGCGUAAUGGUAACGCCUAUCCGUCCUAAGGAGAAGACUGCGGGUUCGAGUCCCGUACGGAACG [G25C C27A C31G] — lower, ≤ 0.5
- GUUCCGUUGGCGUAAUGGUAACGCCUAUCCCUCCUAAGGAGAAGACUGCGAGUUCGAGUCCCGUACGGAACG [G25C C27A G51A] — lower, 0.549
- GUUCCGUUGGCGUAAUGGUAACGCCUGUCCCUCCUAAGGAGAAGACUGCGGGUUCGAGUCCUGUACGGAACG [G25C C27G C62U] — higher, 0.597
- GUUCCGUUGGCGUAAUGGUAACGCCUGUCCCUCCUAAGGAGAAGACUGCGGGUUCGAAUCCCGUACGGAACG [G25C C27G G58A] — lower, ≤ 0.5
- GUUCCGUUGGCGUAAUGGUAACGCCUUUCCCUCCUAAGGAGAAGACUGCGGGUUCGAGUCCCGUACGGAACG [G25C C27U] — higher, 0.773
- GUUCCGUUGGCGUAAUGGUAACGCCUCUACCUCCUAAGGAGAAGACUGCGGGUUCGAGUCCCGUACGGAACG [G25C C29A] — higher, 0.696
- GUUCCGUUGGCGUAAUGGUAACGCCUCUACCUCCUAAGGAGAAGACUGCGGAUUCGAGUCCCGUACAGAACG [G25C C29A G52A G67A] — lower, ≤ 0.5
- GUUCCGUUGGCGUAAUGGUAACGCCUCUGCCUUCUAAGUAGAAGACUGCGGGUUCGAGUCCCGUACGGAACG [G25C C29G C33U G39U] — lower, ≤ 0.5
- GUUCCGUUGGCGUAAUGGUAACGCCUCUGCCUCCUAAGGAGAAGAGUGCGGGUUCGAGUCCCGUACGGAACG [G25C C29G C46G] — lower, ≤ 0.5
- GUUCCGUUGGCGUAAUGGUAACGCCUCUGCCUCCUAAGGAGAAGAGUGCGCGUUCGAGUCCCGUACGGAACG [G25C C29G C46G G51C] — lower, ≤ 0.5
- GUUCCGUUGGCGUAAUGGUAACGCCUCUGCCUCCUAAGGAGAAGACUGCGGGUUCGAGUGCCGUACGGAACG [G25C C29G C60G] — lower, ≤ 0.5
- GUUCCGUUGGCGUAAUGGUAACGCCUCUGCCUCCUAAGGAAAAGACUGUGGGUUCGAGUCCCGUGUGGAACG [G25C C29G G41A C49U A65G C66U] — higher, 0.583
- GUUCCGUUGGCGUAAUGGUAACGCCUCUGCCUCCUAAGGAAAAGACUGUGGGUUCGAGUCCCAUGUGGAACG [G25C C29G G41A C49U G63A A65G C66U] — lower, ≤ 0.5
- GUUCCGUUGGCGUAAUGGUAACGCCUCUGCCUCCUAAGGAGAAGACUGCGGAUUCGAGUCCCGUACGGUACG [G25C C29G G52A A69U] — lower, ≤ 0.5
- GUUCCGUUGGCGUAAUGGUAACGCCUCUUCCUCCUAAGGAGUAGACUGCGGGUUCGAGUCCCGUACGGAACG [G25C C29U A42U] — higher, 0.664
- GUUCCGUUGGCGUAAUGGUAACGCCUCUUCCUACUAAGGAGAAGACUGGGGGUUCGAGUCCCGUACGGAACG [G25C C29U C33A C49G] — higher, 0.714
- GUUCCGUUGGCGUAAUGGUAACGCCUCUUCCUUCUAAGGGGAAGACUGCGGAUUCGAGCCCCGUUCGGAACG [G25C C29U C33U A40G G52A U59C A65U] — lower, ≤ 0.5
- GUUCCGUUGGCGUAAUGGUAACGCCUCUCGCUCCUAAGGAGAAGACUGCGGGUUCGAGUCCCGUACGGAACG [G25C C30G] — higher, 0.582
- GUUCCGUUGGCGUAAUGGUAACGCCUCUCGCUCCUUAGGAGAAGAUUGCGGGUUCGAGUCCCGUGCGGAACG [G25C C30G A36U C46U A65G] — lower, ≤ 0.5
- GUUCCGUUGGCGUAAUGGUAACGCCUCUCGCUUCUAAGGAGAAGGCGGCCGGUUCGAGUCCCAUACGGAACG [G25C C30G C33U A45G U47G G50C G63A] — lower, ≤ 0.5
- GUUCCGUUGGCGUAAUGGUAACGCCUCUCGCUCCUAAGGAGAAGACUGCGGGUUCGAGUUCCGUACGGAACG [G25C C30G C60U] — lower, ≤ 0.5
- GUUCCGUUGGCGUAAUGGUAACGCCUCUCGCGCCUAAGGAGCAGACUGUGGGUUCGAGUCCCGUACGGAACG [G25C C30G U32G A42C C49U] — lower, 0.543
- GUUCCGUUGGCGUAAUGGUAACGCCUCUCUCUCCUAAGGAGAAGACUGCGGGUUCGAGUCCCGUACGGAACG [G25C C30U] — higher, 0.669
- GUUCCGUUGGCGUAAUGGUAACGCCUCUCUCUCCUAAGGAGAAGACUGCGGGUCCGAGUCCCGUACGGAACG [G25C C30U U54C] — lower, ≤ 0.5
- GUUCCGUUGGCGUAAUGGUAACGCCUCUCCAUCCUACGGAGAAGACCGCGGGUUCGAGUCUCGUACGGAACG [G25C C31A A37C U47C C61U] — higher, 0.702
- GUUCCGUUGGCGUAAUGGUAACGCCUCUCCAUCCUAAGGAGAUGACUGCGGGUACGAGUCCCGUACGGAACG [G25C C31A A43U U54A] — lower, ≤ 0.5

From the RNAGym collection of RNA variant scans (doi:10.1126/science.aae0568)
